Source: PubChem
tolC growth inh – E. coli tolC mutant growth inhibition. E. coli BW25113 tolC mutant growth, OD615. growth inhibition, % at 10 µM (by protocol). 65,000 compounds, 2.2% hits. AID 573;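 active means growth inhibition at or above a cutoff equal to the mean over every tested compound plus 3 SD, cut at about 60% in these data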;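 further: growth measured after 20 h incubation at 37 °C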
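test system = E. coli BW25113 ΔtolC::kan bacteria | medium = LB with kanamycin 50 µg/mL | signal = OD at 615 nm | schedule = 37 °C, 20 h exposure | evaluation = % inhibition of E. coli growth | compound dosing = one dose of 10 µM final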
Fibroblast inh – blocks proliferation of human lung fibroblasts; 85,000 compounds, 1.1% hits; viability, % at 10 µM; LL 47 human lung fibroblast viability, ATP luminescence; stronger effect = lower value;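 active means viability at or below 50% in the single dose screen; inactive means viability above 50%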;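 further: compound exposure lasted 72 h before the ATP readout; 100% = median luminescence of untreated cell-only wells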
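Signal: luminescent ATP detection, CellTiter-Glo; assay system: LL 47 human lung fibroblasts; input: 1,150 cells/well; incubation: overnight cell rest, 72 h compound treatment at 37 °C; measure: % viability versus median cells-only luminescence; medium: IMEM growth medium with 15% fetal bovine serum; dosing: compound addition at 0.1% DMSO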
H69AR growth 86K – growth inhibitors of human H69AR lung tumor cells. 85,000 compounds, 6% hits. viability, % at 10 µM. AID 598. H69AR lung tumor viability, ATP luminescence, 72 h; stronger effect = lower value;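 active means viability at or below 40%; inactive means viability above 40%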;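 further: multidrug resistant small cell line overexpressing MRP-1 efflux transporter; 100% = mean luminescence of untreated control wells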
E coli WT exp – blocks growth of wild type E. coli BW25113; OD600 absorbance; growth inhibition, % at 100 µM; 98,000 compounds, 0.15% hits;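 active means growth inhibition above about 50% at one test dose, limit read from the data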;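 further: growth measured after 20 h incubation at 37 °C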
Jurkat viability – cytotoxicity toward Jurkat cells | Jurkat E6.1 viability, ATP luminescence, 48 h | inhibition, % at 4 µM | 56,000 compounds, 1.2% hits | AID 463;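 active means inhibition above the mean inhibition of all tested compounds plus 3 SD, cut at about 28% in these data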
HUVEC prolif 384 – human endothelial cell proliferation inhibition; HUVEC proliferation, CellTiter-Glo luminescence, 72 h; stronger effect = lower value; AID 648; viability, % at 10 µM (by protocol); 86,000 compounds, 1.1% hits;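 active means viability at or below 30%; inactive means viability above 30%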;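 further: 100% = median luminescence of DMSO-only cell control wells on each plate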
Numbers without * were called inactive; . = no result shown. A selection: hits, their analogues and other compounds. The true share with any hit is near 6.4%.

SMILES	tolC growth inh	Fibroblast inh	H69AR growth 86K	E coli WT exp	Jurkat viability	HUVEC prolif 384
COc1cc(NC(=O)Nc2cccc(Cl)c2)c(OC)cc1NC(=O)CN1CCCCC1	30	103	7.8*	-7	1	12*
O=C(Nc1ncc(Cc2cccc(Cl)c2)s1)c1cccs1	.	84	35*	-17	.	31
Cc1nc2sccn2c(=O)c1CCN1CCC(=C(c2ccc(F)cc2)c2ccc(F)cc2)CC1	15	95	48	.	.	32*
Cc1nc2c(-c3ccc(F)cc3)c(C)nn2c(C)c1CCC(=O)N1CCC(Cc2ccccc2)CC1	.	99	86	-13	.	73
COc1ccc(NS(=O)(=O)c2cc(C)ccc2NC(=O)c2cc(C)oc2C)cc1	87*	55	29*	1	90*	39
Cc1ccc2nc(/C(C#N)=C\c3ccc(N4CCOCC4)o3)[nH]c2c1	.	84	5.5*	.	.	76
CCNC(=O)c1sc(=S)n(CC)c1N	-30	.	.	4	8	.
COc1nc(N(c2ccccc2)c2ccccc2)nc(-n2ccnc2)n1	94*	88	59	25	2	92
Cc1ccc(Nc2nc(CSc3nnc(-c4cccs4)o3)cs2)cc1	43	.	.	-7	2	.
Cc1nn(-c2ccccc2)c2c1C1(C(=O)N(C)c3ccccc31)C(C#N)=C(N)O2 (stereo not drawn)	2	93	42	-7	0	90
O=C(Cc1cccc2ccccc12)N/N=C/c1ccc(OC(=O)/C=C/c2ccco2)cc1	.	94	24*	.	.	78
CCCc1cc(C(=O)Nc2cc(OC)c(Cl)cc2OC)no1	2	99	79	3	-4	75
Cc1ccc2nc(NCCO)nc(-c3ccccc3)c2c1	6	76	25*	7	10	69
COc1ccc(C2(CNC(=O)Cc3ccc(OC)c(OC)c3)CCOCC2)cc1	.	99	82	2	.	101
CC(C)COc1ccc(Cc2cnc(N)nc2N)cc1	.	92	84	66*	.	85
COc1ccc(Cn2c(C)nc3c(c2=O)c2nc4ccccc4nc2n3Cc2ccco2)cc1	-10	.	.	.	-10	.
Cc1sc2ncnc(N3CCCCC3)c2c1C	.	93	101	8	.	91
c1ccc(COn2nnc3ccccc32)c(COn2nnc3ccccc32)c1	38	91	88	-13	3	76
CC(C)OC(=O)CC(=O)CSc1nc2c(cc1C#N)CCCC2	-9	102	68	-4	-1	89
O=C(Nc1nc(-c2ccc(S(=O)(=O)N3CCCCCC3)cc2)cs1)c1cccs1	6	90	67	-10	29*	86
COc1ccc(/C=C/C(=O)CC(O)(c2ccccc2)C(F)(F)F)cc1 (stereo not drawn)	.	88	38*	.	.	62
Cc1oc2ccc(NS(=O)(=O)c3ccc(C(C)(C)C)cc3)cc2c1C(=O)Nc1ccccc1	.	.	.	-2	.	.
O=S1(=O)c2ccccc2N=NN1Cc1ccc(Cl)c(Cl)c1	.	8.7*	1.6*	15	.	31
O=C(Nc1ccccc1-c1ccccc1)c1ccc(NC(=O)c2ccco2)cc1	.	91	81	-13	.	84
CCOC(=O)c1c(NC(=O)CN2CCCCC2)sc2c1CCN(C(=O)OCC)C2	96*	92	71	-5	0	86
SMILES	tolC growth inh	Fibroblast inh	H69AR growth 86K	E coli WT exp	Jurkat viability	HUVEC prolif 384
CCOC(=O)c1c(NC(=O)COC)sc2c1CCCC2	14	99	103	0	0	87
Cc1c(Cl)cccc1NC(=S)NNc1ncc(C(F)(F)F)cc1Cl	.	96	16*	22	.	50
O=C(CSc1nccc2ccccc12)N1CCN(c2ccccn2)CC1	17	104	99	-4	2	76
COc1ccc(-c2csc(N(CCCN(C)C)C(=O)c3cccs3)n2)cc1	9	94	22*	8	1	76
O=C(CN1CCC(c2nc3ccccc3s2)CC1)NCc1cccs1	18	101	95	8	28*	94
COC(=O)c1cc(=O)n(CCc2ccc(OC)c(OC)c2)c(=Nc2ccc(F)c(Cl)c2)s1	.	10*	1.1*	-7	.	7.5*
CCCCCn1c(CN2CCN(c3cccc(Cl)c3)CC2)nc2c1c(=O)n(C)c(=O)n2C	62*	95	76	.	4	81
